These results are taken from ChEMBL document CHEMBL4513216, “Probing the Open Global Health Chemical Diversity Library for Multistage-Active Starting Points for Next-Generation Antimalarials” (ACS Infect Dis, 2020).

The series is described as follows: Toxicity liver stage against HepG2, at 10uM. The arrangement: test concentration 10 uM, cell line HepG2-A16-CD81EGFP. The following applies: human, HepG2-A16-CD81EGFP cells; read-out: INHIBITION
In kind it is cell-based. In short, it runs like this: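 Uninfected HepG2-A16-CD81EGFP cells, 3 × 10^3 per well, 1536-well, plated on prespotted compound at 10 μM final, parasite-free screening media added to match infected plates; puromycin 10 μM positive, DMSO 0.5% negative; run in parallel with 48 h PbLuc assay at 37 °C, 5% CO2; viability by CellTiter-Glo luminescence, normalized to controls.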
In the case of `O=C1NC2(CCNCC2)CC1c1ccccc1` (stereo unspecified), the cytotoxicity at 10 µM is -72.7%.

`COC1CCN(C(=O)c2csc(-c3ccccc3F)n2)CC1`: the cytotoxicity at 10 µM was -5.6%.

In the case of `O=C(CSCc1ccccn1)NCC1CC1`, the cytotoxicity at 10 µM is -3.42%.

For `CCOCc1ccccc1NC(=O)NC1CCN(C(=O)OCC)CC1`, the cytotoxicity at 10 µM was -14.5%.

With `CN(CC(=O)NCC(C)(C)c1ccc2c(c1)OCO2)c1cnccn1`, the cytotoxicity at 10 µM was -7.5%.

Consider `Cc1ccc(N2CCCc3sc(C(=O)NCCO)nc32)nn1`, for which the cytotoxicity at 10 µM came out at 13.3%.

Turning to `CCc1cnc(N2CCN(Cc3ccncc3)CC2)s1`, the cytotoxicity at 10 µM was 40.8%.

On to `CCc1nnc2n1CCN(C(=O)c1ccnc(N(C)C)c1)C2`, for which the cytotoxicity at 10 µM was -21%.

Consider `O=C1CCNc2ccc(F)cc2CN1Cc1ccccc1`, for which the cytotoxicity at 10 µM is -3.03%.

Take `O=C(CNC(=O)c1ccccc1Cl)Nc1nccs1`: the cytotoxicity at 10 µM was -3.09%.

For the compound `CO[C@H]1CN(C(C)C)C[C@@H]1NC(=O)Nc1ccc2oc(C)cc2c1`, the cytotoxicity at 10 µM came to 0.0448%.

With `CCn1cc(CN2CCCn3nc(CNS(C)(=O)=O)cc3C2)c(C)n1`, the cytotoxicity at 10 µM stood at 4.06%.

Take `Cc1cc(C(=O)NCCc2cn3nc(C)sc3n2)c(C)o1`: the cytotoxicity at 10 µM turned out to be 5.68%.

For `O=C(C1CCCC1)N1CCO[C@@H]2CNC[C@@H]21`, the cytotoxicity at 10 µM was 8.34%.

`CS(=O)(=O)NC1CC2(CCN(CCF)CC2)Oc2ccccc21` (stereo unspecified): the cytotoxicity at 10 µM is -2.68%.

Regarding `Cc1ccccc1CSc1nc(N)cc(N2C[C@H](O)[C@@H](N(C)C)C2)n1`, the cytotoxicity at 10 µM was 17.3%.

In the case of `Cc1ncncc1C(=O)N1CCOC(C(=O)NC2CCCC2)C1` (stereo unspecified), the cytotoxicity at 10 µM is -4.23%.

For the compound `Cc1nn(C)cc1C1SCC(=O)Nc2c1c(O)nn2C(C)C` (stereo unspecified), the cytotoxicity at 10 µM was found to be 1.04%.

As for `O=C1CC(N(C(=O)CCc2cc(F)ccc2F)C2CC2)C(=O)N1` (stereo unspecified), the cytotoxicity at 10 µM is 3.62%.

`CCCc1nc(C)cc(NCCc2nnc(N)s2)n1`: the cytotoxicity at 10 µM was 3.07%.

`CN(CCN1CCCC1)c1nccc(N2CCN[C@H]3CS(=O)(=O)C[C@H]32)n1`: the cytotoxicity at 10 µM was -8.93%.

On to `CCC(C)(C)N(C)CCOc1cccc(S(C)(=O)=O)c1`, for which the cytotoxicity at 10 µM is -8.42%.

For `C=C(C)C(=O)N1CCC(C(=O)c2cc(C)cnc2N)CC1`, the cytotoxicity at 10 µM was -2.88%.

As to `O=C(NCC1(O)CCOCC1)c1ccc(F)cc1`, the cytotoxicity at 10 µM is -9.52%.

Consider `Cc1cccc(C)c1OCC(C)Nc1nc(N)nc2c1CCNC2` (stereo unspecified), for which the cytotoxicity at 10 µM came out at 5.75%.

Consider `CS(=O)(=O)N1CCC(c2nnc3ccc(C(=O)N4CCCC4)cn23)C1` (stereo unspecified), for which the cytotoxicity at 10 µM was 1.47%.

`COCCn1ccc2c(NC(=O)c3n[nH]c4c3CCCC4)cccc21`: the cytotoxicity at 10 µM is 10.3%.

As for `Cc1ccc(C(=O)N2CCC3(CC2)CC(N2CCOCC2)C3)cc1`, the cytotoxicity at 10 µM was 1.93%.

On to `O=C(NCCCO)Nc1ccccc1`, for which the cytotoxicity at 10 µM came out at 1.52%.

On to `O=C(NCCn1nc(C2CCNC2)c2cccnc21)C1CCC1` (stereo unspecified), for which the cytotoxicity at 10 µM is -7.87%.

For the compound `O=C1CC[C@H](C(=O)N(Cc2cccc(Br)c2)C2CC2)N1`, the cytotoxicity at 10 µM was 7.24%.

On to `CN(CCCc1cnn(C)c1)C(=O)Nc1cccc2[nH]nnc12`, for which the cytotoxicity at 10 µM was -3.98%.

Turning to `CCN(C(=O)c1nc2c(s1)CCCN2C(C)=O)C(C)C`, the cytotoxicity at 10 µM is -0.802%.

Regarding `O=C(CS(=O)(=O)Cc1csc(-c2ccc(F)cc2)n1)NCC1CC1`, the cytotoxicity at 10 µM was -3.06%.

For the compound `Cc1noc(-c2ccc(N(C)Cc3ccncn3)nc2)n1`, the cytotoxicity at 10 µM turned out to be 1.11%.

Regarding `c1ccn2c(SCC3CN=C(N4CCOCC4)S3)ncc2c1` (stereo unspecified), the cytotoxicity at 10 µM is 11.8%.

With `c1cnc(OCc2nnc3n2CCN(Cc2ccco2)C3)nc1`, the cytotoxicity at 10 µM was -2.12%.

Consider `Cc1ccc([C@]2(O)CC[C@H]3CN(Cc4cccc(Cl)c4Cl)C[C@H]32)nc1`, for which the cytotoxicity at 10 µM came to 9.42%.

As to `CN1CCN(CCCNC(=O)c2cc(Cl)c3c(c2)OCO3)CC1`, the cytotoxicity at 10 µM was -16.7%.

Turning to `CCS(=O)(=O)N1Cc2nccn2CC(Cn2nc(C)nc2C)C1` (stereo unspecified), the cytotoxicity at 10 µM is -2.34%.

`CC(C)c1ncc2c(n1)CN(Cc1noc(-c3ccccc3)n1)CC2`: the cytotoxicity at 10 µM is -0.414%.

`CN(CC(=O)N1CCCCC1c1nc(C(C)(C)C)cs1)C1CC1` (stereo unspecified): the cytotoxicity at 10 µM was -2.77%.

Take `CC(=O)N1CCN(C(=O)Nc2ccc(Cl)cc2)[C@H]2CS(=O)(=O)C[C@H]21`: the cytotoxicity at 10 µM was found to be 6.55%.

Take `Cc1cc(C)n(-c2cncc(NCCNC(=O)C(C)C)n2)n1`: the cytotoxicity at 10 µM is -2.91%.

With `CCn1cnnc1C1CCCN(C(=O)COc2ccc(Cl)cc2)C1` (stereo unspecified), the cytotoxicity at 10 µM is -5.26%.

`Cc1nc(CN2C[C@@H]3CN(C(=O)NC(C)C)C[C@@H]3C2=O)cs1`: the cytotoxicity at 10 µM is -76.2%.

In the case of `N#Cc1ccccc1CN1CCc2sccc2C1`, the cytotoxicity at 10 µM was -0.572%.

Regarding `CSCC(C)(O)CNC(=O)c1cc(Cl)ccc1Cl` (stereo unspecified), the cytotoxicity at 10 µM worked out at 9.88%.

Take `Cc1c[nH]c(CN(C)C(=O)C(C)(C)NC(=O)c2cccs2)n1`: the cytotoxicity at 10 µM worked out at 3.08%.

`O=C(N[C@@H]1CN(Cc2ccco2)[C@@H]2CCCO[C@@H]21)c1cscn1`: the cytotoxicity at 10 µM is -105%.

Regarding `Cc1cc2c(cc1Cl)C=CC1(CCN(CC(=O)N3CCOCC3)CC1)O2`, the cytotoxicity at 10 µM is -1.7%.

Consider `CCc1ocnc1C(=O)N1CCOCC1CC(=O)c1ccccc1` (stereo unspecified), for which the cytotoxicity at 10 µM was found to be 5.92%.

In the case of `c1ccc2c(c1)CC(N1CCCN(Cc3cccc4nonc34)CC1)C2`, the cytotoxicity at 10 µM was -2.37%.

With `Cc1cccc2nc(CNC(=O)N3CCC(OCC4CC4)CC3)cn12`, the cytotoxicity at 10 µM is -2.02%.

For the compound `C1CC(CN2C[C@@H]3CC[C@H]2CN(Cc2nnc(C4CC4)o2)C3)C1`, the cytotoxicity at 10 µM came to 1.19%.

For `COc1ccncc1NC(=O)C1(c2ccccc2)CC1`, the cytotoxicity at 10 µM came to 2.72%.

As to `CCN1CCn2c(C)cnc2C12CCN(C(=O)c1ccc(Cl)cc1)CC2`, the cytotoxicity at 10 µM turned out to be 1.22%.

`CC(NS(C)(=O)=O)C(=O)Nc1ccc2oc(C3CC3)nc2c1` (stereo unspecified): the cytotoxicity at 10 µM was determined as 2.78%.

Turning to `Cc1n[nH]c(C2CN(Cc3csc(C4CCCC4)n3)CCO2)n1` (stereo unspecified), the cytotoxicity at 10 µM worked out at 12.9%.

Regarding `CC(=O)N1CCCN(CC(C)(O)c2cccc(C(F)(F)F)c2)CC1` (stereo unspecified), the cytotoxicity at 10 µM is -10.3%.

On to `O=C(Cc1c[nH]c2ccccc12)NCC1CCN(Cc2c[nH]cn2)C1` (stereo unspecified), for which the cytotoxicity at 10 µM was 2.34%.

As to `CS(=O)(=O)c1ccc(CNC(=O)Nc2cn[nH]c2)cc1`, the cytotoxicity at 10 µM is -1.88%.

Turning to `CCNC(c1cccnc1)c1cc(C)cc(C)c1` (stereo unspecified), the cytotoxicity at 10 µM was determined as 2.77%.

Take `O=C(NCC(O)c1ccc(F)c(F)c1)c1ccccc1F` (stereo unspecified): the cytotoxicity at 10 µM is -3%.

Turning to `CCc1nonc1NC(=O)C(C)Oc1ccccc1F` (stereo unspecified), the cytotoxicity at 10 µM was determined as 12%.

In the case of `CCC1CCc2c(c3ccccc3[nH]c2=O)O1` (stereo unspecified), the cytotoxicity at 10 µM is -1.1%.

`CCn1ccnc1S(=O)(=O)Cc1c(C)cc(C)c(C(C)=O)c1C`: the cytotoxicity at 10 µM came out at 8.5%.

Turning to `CC(C)c1noc(CN2CCC(c3ccnn3CCO)CC2)n1`, the cytotoxicity at 10 µM is -18.6%.

As for `Cc1cc2c(=O)n3c(nc2s1)CCN(C(=O)c1nn(C)cc1Cl)CC3`, the cytotoxicity at 10 µM was 16.6%.

In the case of `COc1cc(C)ccc1OCC(=O)Nc1ccnc(OCCN(C)C)c1`, the cytotoxicity at 10 µM is -5.18%.

As to `Cc1ccccc1OCC(=O)N1CCN(C2CCOC2=O)CC1` (stereo unspecified), the cytotoxicity at 10 µM was -19.3%.
